Source: PubChem
An excerpt weighted towards active compounds, which were near 2.5% of everything screened.
NR2E3 ag-1: activates human photoreceptor nuclear receptor NR2E3 | Q9Y5X4 | GST-NR2E3/biotin-RetCOR TR-FRET, 1536-well | inhibition of corepressor binding, % at 4.78 µM | actives 0.12% (n = 320,000);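 active = percent inhibition above the cutoff of mean plus 3 SD of all tested compounds, set per screening campaign, cut at about 20% in these data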;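 also: 0% = DMSO wells and 100% = biotin wells as full block of FRET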
Target sequence (Q9Y5X4 whole entry, looked up): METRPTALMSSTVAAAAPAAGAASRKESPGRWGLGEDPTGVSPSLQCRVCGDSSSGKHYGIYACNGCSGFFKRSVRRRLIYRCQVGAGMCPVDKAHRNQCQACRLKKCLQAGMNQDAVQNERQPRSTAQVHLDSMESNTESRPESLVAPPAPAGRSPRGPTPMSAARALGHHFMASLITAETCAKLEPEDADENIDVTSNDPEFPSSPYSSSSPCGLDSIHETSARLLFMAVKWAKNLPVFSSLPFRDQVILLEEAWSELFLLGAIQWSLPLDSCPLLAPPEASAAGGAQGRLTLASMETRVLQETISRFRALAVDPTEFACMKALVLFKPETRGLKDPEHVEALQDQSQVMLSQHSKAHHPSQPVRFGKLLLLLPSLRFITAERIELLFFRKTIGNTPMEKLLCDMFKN
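Format: 1536-well format; test system: GST-NR2E3 and biotin-RetCOR proteins; read-out basis: percent inhibition of TR-FRET ratio; timing: 5 h incubation at 4 °C; detection: time-resolved FRET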
ADAM17 inh: inhibits human ADAM17; actives 0.83% (n = 370,000); inhibition, % at 6.95 µM; AID 720648; recombinant ADAM17, EDANS/DABCYL FRET peptide cleavage; P78536;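 active = inhibition above the mean of compounds lying between control limits plus 3 SD, set per campaign, cut at about 8.5% in these data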;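 also: 0% = DMSO-only wells as the low control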
JMJD2C inh: blocks human GASC-1 demethylase activity; GST-JMJD2C(1-420) H3K9me3 demethylation, DELFIA europium; inhibition, % at 2.35 µM; actives 0.069% (n = 330,000); AID 2099;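 active = more than half of a compound's replicate wells show inhibition beyond 50%, single wells judged on their own value; inconclusive = some, but no more than half, of replicates pass 50% inhibition; inactive = no replicate passes 50% inhibition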;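 also: signal counts dimethyl H3K9 product captured on neutravidin plate; 0% = median of DMSO wells and 100% = 0.3 times that DMSO median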
ADAM10 inh: inhibits human ADAM10 | actives 0.62% (n = 370,000) | inhibition, % at 7 µM | O14672 | recombinant ADAM10, EDANS/DABCYL FRET peptide cleavage, 3 h;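 active = inhibition above a per-campaign cutoff equal to the mean of compounds falling between control-based bounds plus 3 SD, cut at about 20% in these data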;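 also: 0% = DMSO wells while the 100% control is not disclosed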
NR2E3 ag-2: agonists of human NR2E3 nuclear receptor; Q9Y5X4; CHO-S Gal4-NCOR/VP16-NR2E3 two-hybrid, luciferase; inhibition of corepressor binding, % at 3.98 µM; actives 0.35% (n = 360,000); AID 602229;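 active = inhibition above the mean of all tested compounds plus 3 SD, cut at about 70% in these data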;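 also: 0% = DMSO with NR2E3 transfected cells and 100% = cells lacking NR2E3 construct; higher means lower luciferase signal from less NR2E3 corepressor binding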
KLK7 zymogen act: proKLK7 (human) activation, primary screen | activation, % at 7 µM | purified proKLK7, EDANS-DABCYL substrate fluorescence; 100% is mature enzyme control, 0% vehicle | actives 0.9% (n = 370,000) | AID 652039 | P49862;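 active = activation above the mean of all tested compounds plus 3 SD, computed per campaign excluding outliers beyond control limits, cut at about 13% in these data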
Target sequence (P49862 whole entry, looked up): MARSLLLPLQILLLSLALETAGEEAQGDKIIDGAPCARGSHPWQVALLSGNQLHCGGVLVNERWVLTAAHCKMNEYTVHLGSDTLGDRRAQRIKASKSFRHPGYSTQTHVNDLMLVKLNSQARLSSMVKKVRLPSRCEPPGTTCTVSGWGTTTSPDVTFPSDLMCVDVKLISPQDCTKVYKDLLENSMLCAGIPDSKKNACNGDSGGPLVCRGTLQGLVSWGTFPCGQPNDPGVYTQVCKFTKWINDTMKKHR
NR2E3 ag conf: confirmation of human NR2E3 agonists; actives 51% (n = 2,300); shares compounds with NR2E3 ag-2; inhibition, % at 3.98 µM; CHO-S mammalian two-hybrid NR2E3-NCOR, luciferase luminescence;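 active = average inhibition above a cutoff equal to the mean inhibition of all tested compounds plus one SD, cut at about 70% in these data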;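 also: 0% = DMSO in NR2E3 cells and 100% = DMSO in cells lacking NR2E3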
GAL4-VP16 luc: reduces GAL4-VP16 reporter signal in NR2E3 counterscreen. shares compounds with NR2E3 ag-2. CHO-S GAL4-VP16 luciferase reporter, luminescence. inhibition, % at 3.98 µM. actives 29% (n = 2,300);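 active = mean inhibition above a cutoff equal to the average over all tested compounds plus one standard deviation, cut at about 70% in these data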;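 also: luciferase from a UAS reporter driven by GAL4-VP16 transactivation; 0% = DMSO with VP16-transfected cells and 100% = DMSO with cells lacking VP16; higher means less reporter light so more repression of VP16 activity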
* hit, by the source's call; i = inactive; ? = inconclusive; nt = no result given.

SMILES | NR2E3 ag-1 | ADAM17 inh | JMJD2C inh | ADAM10 inh | NR2E3 ag-2 | KLK7 zymogen act | NR2E3 ag conf | GAL4-VP16 luc
CCCS(=O)(=O)c1cnc(C2COc3ccccc3O2)nc1N (stereo unspecified) | 1 | -2 | 26 | -7 | 56 | 0 | 43 | 12
CC(=O)Nc1cc(-c2ccccc2)cn2c(-c3cccc(C(C)=O)c3)cnc12 | nt | -10 | nt | -34 | -31 | -1 | nt | nt
CC(C)(O)C1Cc2cc(/C=C/C(=O)O)c(O)cc2O1 (stereo unspecified) | nt | -46 | 16 | -139 | 25 | -53 | nt | nt
Fc1ccc2[nH]c3c(N4CCN(c5ccccc5)CC4)ncnc3c2c1 | 1 | 0 | -11 | -5 | 80* | 0 | 96* | 80*
O=C(CN1C(=O)S/C(=C/C=C/c2ccccc2)C1=O)Nc1ccc(C(=O)O)cc1 | 4 | -1 | 5 | -2 | -46 | 1 | nt | nt
COC(=O)C1CN(Cc2ccc(Cl)cc2)CCS(=O)(=O)N1Cc1cn(Cc2ccc(F)cc2)nn1 (stereo unspecified) | nt | -1 | nt | 4 | nt | 0 | nt | nt
CN(Cc1cccc(F)c1)C(=O)c1cccc(S(=O)(=O)N2CCN(Cc3ccccc3)CC2)c1 | -2 | 4 | 12 | -6 | 61 | 1 | 50 | 36
COc1cc(CC2COC(=O)C2Cc2ccc(O)c(OC)c2)ccc1O (stereo unspecified) | nt | -2 | nt | 0 | nt | -1 | nt | nt
CC(C)OC(=O)NCCOC(=O)Nc1ccc(Cl)c(Cl)c1 | -1 | 5 | -3 | 11 | 64 | 0 | 92* | 74*
COc1ccc(CCNC(=O)/C=C/c2ccc3ccccc3n2)cc1OC | 3 | 0 | 60 | -4 | 48 | 0 | -9 | -15
O=C(COC(=O)/C=C/c1ccccc1)NCC1CCCO1 (stereo unspecified) | -1 | -2 | -15 | 2 | 6 | 0 | nt | nt
Cc1ccc(-n2c(C)cc(C(=O)COc3cccnc3[N+](=O)[O-])c2C)cc1 | -2 | -4 | -4 | -3 | 68 | 0 | 29 | 50
COc1cccc(N2CCN(C(=O)c3ccc(CS(=O)c4ccccc4Cl)o3)CC2)c1 (stereo unspecified) | 0 | -1 | 9 | 7 | 48 | 0 | 16 | 16
COc1ccccc1-n1cnnc1SCC(=O)Nc1cc(C(C)(C)C)nn1-c1ccccc1 | 2 | 2 | 6 | 6 | 12 | 0 | nt | nt
COc1ccc(C(=O)c2c(C(F)(F)F)oc3c2C(=O)c2ccccc2C3=O)cc1OC | 6 | 8 | 4 | 11 | 89* | 0 | 100* | 54
CCN1CCN(c2ccc(S(=O)(=O)N3CCOCC3)cc2NC(=O)CCC(C)C)CC1 | 3 | -2 | -5 | 0 | 12 | 1 | nt | nt
CCc1ccc(-c2nc(CSCC(=O)NCCCN3CCCC3=O)c(C)o2)cc1 | 0 | -2 | -8 | 0 | 71* | 0 | 90* | 63
O=C(C1CC1)N1CCc2cc(S(=O)(=O)NCCC3=CCCCC3)ccc21 | -1 | -1 | -4 | 3 | 59 | 0 | 57 | 47
O=C(NCCS(=O)(=O)N1CCN(c2ccccc2)CC1)C1CCCCC1 | nt | -7 | nt | -12 | 15 | 0 | nt | nt
COCCN(Cc1cc2cc3c(cc2nc1Cl)OCO3)C(=O)Nc1ccc(F)cc1 | -2 | -2 | 25 | -7 | 52 | 0 | 64 | 51
C=C(C)COc1ccc2c(C)c(CC(=O)N3C[C@H]4C[C@@H](C3)c3cccc(=O)n3C4)c(=O)oc2c1 | 4 | -229 | ? | i | -30 | 4 | nt | nt
O=C(CC(Nc1ccc(Cl)cc1Cl)C(=O)O)c1ccccc1 (stereo unspecified) | 2 | -4 | 5 | -5 | 59 | -1 | 40 | 26
COc1ccc(C(=O)Nc2ccnn2C2CCN(C(C)CSC)CC2)cc1 (stereo unspecified) | -1 | 1 | 14 | 7 | -2 | -1 | nt | nt
COc1ccc(-c2coc3c(C(=O)NCc4ccc(OC)c(OC)c4)cccc23)c(C)c1 | nt | 8 | nt | 18 | 91* | 0 | 95* | 82*
CCc1nnc(NC(=O)c2ccc(S(=O)(=O)N3CCCc4ccccc43)cc2)o1 | -1 | 0 | 11 | 7 | 54 | 0 | 88* | 44
SMILES | NR2E3 ag-1 | ADAM17 inh | JMJD2C inh | ADAM10 inh | NR2E3 ag-2 | KLK7 zymogen act | NR2E3 ag conf | GAL4-VP16 luc
Cc1ccc(C)c(S(=O)(=O)NC(C)C(=O)NCc2ccccn2)c1 (stereo unspecified) | 2 | -5 | 7 | 4 | -13 | 0 | nt | nt
CCOc1ccc(C(=O)Nc2cnn(Cc3ccc(Cl)c(Cl)c3)c2)cc1 | -3 | 4 | i | 15 | 66 | 1 | 70 | 19
Cc1nnc2ccc(Oc3ccc(-c4ccccc4)cc3)nn12 | 7 | -7 | 6 | 5 | 70 | 0 | 91* | 73*
CCCC(CC)Sc1nc2c([nH]1)c(=S)n(C)c(=O)n2C (stereo unspecified) | nt | -22 | nt | -126 | 78* | 2 | 22 | -11
Cc1cc(C)c(C)c(S(=O)(=O)N2CCN(c3ncnc4ccccc34)CC2)c1C | 1 | -2 | 9 | -22 | 62 | 1 | 89* | 68
Cc1occc1-c1nnc(SCC(=O)NCc2ccc(Cl)cc2)n1-c1ccccc1 | nt | -2 | nt | -6 | nt | 0 | nt | nt
Clc1cc2cccnc2c2ncccc12 | 1 | 1 | -7 | -12 | 83* | 0 | 95* | 12
COc1cccc(CNC(=O)CCC(=O)N2CCSc3ccccc32)c1OC | 2 | -6 | 1 | -3 | 0 | 0 | nt | nt
CCCCC(C)Sc1nc2c([nH]1)c(=S)n(C)c(=O)n2C (stereo unspecified) | nt | -6 | nt | -28 | 87* | 1 | 87* | 61
CN(C)c1cc(C(F)(F)F)nc(-c2ccccn2)n1 | -2 | -8 | -12 | -31 | -15 | 1 | nt | nt
CCCc1ccc(-c2ccc(/C=C/C(=O)O)cc2)nc1 | -1 | -13 | 6 | -46 | 75* | 0 | 85* | 61
Cc1cc(C(=O)COc2cccnc2[N+](=O)[O-])c(C)n1-c1ccccc1 | -1 | -1 | -19 | 1 | 71* | 0 | 72* | 54
O=[N+]([O-])c1ccc(N2CCN(C(=S)Nc3ccc(F)cc3F)CC2)cc1 | 1 | 2 | 11 | -1 | 74* | 1 | 73* | 62
